Measurements from publication PMC5648609 (Xenobiotica; the fate of foreign compounds in biological …, 2017).
Marks after values point to notes of the source that are not given here.

Legend:
hOCT3 [1] = target: T1, hOCT3 (Homo sapiens, UniProt O75751); assay: ASP+-based fluorescence uptake inhibition assay, hOCT3; format: cell-based
T1 sequence (O75751 1-556): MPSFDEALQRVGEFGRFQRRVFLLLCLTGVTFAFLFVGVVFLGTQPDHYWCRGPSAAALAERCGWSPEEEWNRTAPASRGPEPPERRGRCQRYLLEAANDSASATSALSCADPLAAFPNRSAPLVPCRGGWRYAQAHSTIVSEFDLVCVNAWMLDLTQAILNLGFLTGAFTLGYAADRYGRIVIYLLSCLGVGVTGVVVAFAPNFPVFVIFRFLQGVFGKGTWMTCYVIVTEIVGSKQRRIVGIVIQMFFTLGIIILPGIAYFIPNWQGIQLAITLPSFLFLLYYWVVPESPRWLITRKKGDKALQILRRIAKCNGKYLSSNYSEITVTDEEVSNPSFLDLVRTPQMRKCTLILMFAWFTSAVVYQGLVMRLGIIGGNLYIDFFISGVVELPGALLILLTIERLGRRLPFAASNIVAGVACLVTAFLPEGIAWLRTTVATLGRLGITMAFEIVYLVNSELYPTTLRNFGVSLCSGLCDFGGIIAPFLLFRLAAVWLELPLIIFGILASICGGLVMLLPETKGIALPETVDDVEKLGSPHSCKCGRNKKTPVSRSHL

hOCT2 [2] = target: T2, hOCT2 (Homo sapiens, UniProt O15244); assay: ASP+-based fluorescence uptake inhibition assay, hOCT2; format: cell-based
T2 sequence (O15244 1-555): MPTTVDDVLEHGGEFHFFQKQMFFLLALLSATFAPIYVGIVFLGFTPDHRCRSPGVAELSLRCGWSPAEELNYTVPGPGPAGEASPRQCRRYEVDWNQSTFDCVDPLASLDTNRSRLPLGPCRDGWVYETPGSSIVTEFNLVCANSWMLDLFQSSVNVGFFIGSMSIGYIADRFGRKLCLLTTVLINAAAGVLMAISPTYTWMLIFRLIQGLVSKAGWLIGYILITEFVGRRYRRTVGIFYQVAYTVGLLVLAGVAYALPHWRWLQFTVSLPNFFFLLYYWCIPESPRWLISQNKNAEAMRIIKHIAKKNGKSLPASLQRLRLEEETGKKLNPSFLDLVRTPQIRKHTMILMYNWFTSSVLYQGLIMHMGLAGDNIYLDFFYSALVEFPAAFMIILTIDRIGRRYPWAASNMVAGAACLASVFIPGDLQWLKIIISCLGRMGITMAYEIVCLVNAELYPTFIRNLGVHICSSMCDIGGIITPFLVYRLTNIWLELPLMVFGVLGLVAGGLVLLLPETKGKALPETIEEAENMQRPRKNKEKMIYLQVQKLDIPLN

[3] = system: hOCT3 stably transfected HEK293 cells; assay: MTT cytotoxicity assay, hOCT3 cells; format: cell-based, human; settings: for TC50 OCT3: MTT, 72 h, hOCT3 HEK293 cells, mean±SD of six experiments; for Fold increase over pcDNA5 OCT3: ratio of TC50 pcDNA5 to TC50 hOCT3 cells
[4] = system: hOCT1 stably transfected HEK293 cells; assay: MTT cytotoxicity assay, hOCT1 cells; format: cell-based, human; settings: for TC50 OCT1: MTT, 72 h, hOCT1 HEK293 cells, mean±SD of six experiments; for Fold increase over pcDNA5 OCT1: ratio of TC50 pcDNA5 to TC50 hOCT1 cells
[5] = system: hOCT1-3 stably transfected HEK293 cells; assay: MTT cytotoxicity assay, result stated across hOCT1-3 cells; settings: compared to vector-transfected HEK293 cells
[6] = system: hOCT2 stably transfected HEK293 cells; assay: MTT cytotoxicity assay, hOCT2 cells; format: cell-based, human; settings: for TC50 OCT2: MTT, 72 h, hOCT2 HEK293 cells, mean±SD of six experiments; for Fold increase over pcDNA5 OCT2: ratio of TC50 pcDNA5 to TC50 hOCT2 cells
[7] = system: pcDNA5 (control) stably transfected HEK293 cells; assay: MTT cytotoxicity assay, pcDNA5 control cells; format: cell-based, human; settings: 72 h, vector control HEK293 cells, mean±SD of six experiments
hOCT1 [8] = target: T3, hOCT1 (Homo sapiens, UniProt O15245); assay: ASP+-based fluorescence uptake inhibition assay, hOCT1; format: cell-based
T3 sequence (O15245 1-554): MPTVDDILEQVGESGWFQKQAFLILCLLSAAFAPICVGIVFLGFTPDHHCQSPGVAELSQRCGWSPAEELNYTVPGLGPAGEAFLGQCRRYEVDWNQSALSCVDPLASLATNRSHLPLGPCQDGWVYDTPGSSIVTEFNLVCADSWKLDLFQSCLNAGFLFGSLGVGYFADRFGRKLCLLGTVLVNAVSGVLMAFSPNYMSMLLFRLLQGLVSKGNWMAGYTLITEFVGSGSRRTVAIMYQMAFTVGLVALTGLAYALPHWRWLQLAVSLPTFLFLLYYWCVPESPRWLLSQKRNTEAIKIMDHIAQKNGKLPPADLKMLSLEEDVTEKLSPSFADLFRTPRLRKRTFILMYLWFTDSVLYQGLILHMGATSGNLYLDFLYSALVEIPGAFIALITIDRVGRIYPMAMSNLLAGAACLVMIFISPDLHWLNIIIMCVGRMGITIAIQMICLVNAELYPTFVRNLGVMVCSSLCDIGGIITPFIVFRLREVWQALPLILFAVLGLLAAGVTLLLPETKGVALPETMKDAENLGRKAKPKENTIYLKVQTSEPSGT

hOCT3 [9] = target: T1, hOCT3; assay: β-Carboline uptake assay; format: in vitro ADME; settings: 1 μM substrate, 30 minutes
Procedure, shortened: (§1)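 Flp-in HEK293 cells stably expressing the transporter, with empty pcDNA5/FRT vector cells as control, were grown overnight at 100 000 cells/well on poly-L-ornithine-coated plastic. Cells were washed twice with HBSS, acclimated for 10 min at 37 °C, then given 1 µM substrate in HBSS for 30 min. Uptake was stopped with three ice-cold HBSS washes. Cells were lysed in acetonitrile with internal standard, and drug was quantified by ESI-positive LC-MS/MS and normalized to total protein (BCA).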

hOCT1 [10] = target: T3, hOCT1; assay: β-Carboline uptake assay; format: in vitro ADME; settings: 1 μM substrate, 30 minutes
Procedure, shortened: as §1

[11] = single ingestion of Ayahuasca, healthy volunteers; ref Riba et al., 2012; cited from earlier work
[12] = human plasma; ref Ito et al., 2012; cited from earlier work
hOCT2 [13] = target: T2, hOCT2; settings: read-out: Ki for hOCT2; hOCT2 expressed in HEK293 cells; ref Ito et al., 2012; cited from earlier work

Structure (SMILES)	IC50 (hOCT3 [1]) [µM]	IC50 (hOCT2 [2]) [nM]	TC50 OCT3 [3]	Fold increase over pcDNA5 OCT3 [3] [fold]	TC50 OCT1 [4]	Fold increase over pcDNA5 OCT1 [4] [fold]	Effect of hOCT1-3 expression on cytotoxicity (in words) [5]	TC50 OCT2 [6]	Fold increase over pcDNA5 OCT2 [6] [fold]	TC50 pcDNA5 [7] [µM]	IC50 (hOCT1 [8]) [µM]	Accumulation in hOCT3 transfected cells relative to vector cells (hOCT3 [9])	Accumulation in hOCT1 transfected cells relative to vector cells (hOCT1 [10])	Plasma concentration after Ayahuasca [11]	Clinically encountered concentrations in plasma [12] [µM]	Ki (hOCT2 [13]) [µM]
Cn1c2c(c3ccccc31)CC[N+](C)=C2.[I-] [2,9-dimethyl-4,9-dihydro-3Hβ-carbolin-2-ium, iodide]	7.3 ± 0.5	524 ± 88	80.6 ± 7.2 µM	1.6	119 ± 33 µM	1.1	no significant effect	117 ± 22 µM	1.1	127 ± 18	40.4 ± 2.4	–	–	–	–	–
COc1ccc2c3c([nH]c2c1)C(C)=NCC3 [Harmaline, 4,9-dihydro-7-methoxy-1-methyl-3H-pyrido[3,4-b] indole]	4.76 ± 0.46	–	33.1 ± 8.2 µM	0.69	23.0 ± 5.1 µM	1.0	no significant effect	35.5 ± 3.8 µM	0.65	23.0 ± 3.6	27.6 ± 3.8	~ 2 fold	~ 2 fold	mid to high nanomolar range	–	–
COc1ccc2c(c1)[nH]c1c(C)nccc12 [Harmine, 7-methoxy-1-methyl-9H-pyrido[3,4-b] indole]	17.7 ± 1	–	2.81 ± 0.23 µM	–	2.55 ± 0.26 µM	–	no significant effect	3.01 ± 0.41 µM	–	2.87 ± 0.47	23.1 ± 2.8	–	–	–	–	–
C[n+]1ccc(-c2ccccc2)cc1 [MPP+, 1-methyl-4-phenylpyridinium]	–	–	5.86±0.68 ^a μM	10.9	3.88±0.38 ^a μM	16.4	–	7.16±0.75 ^a μM	8.9	63.6 ± 12.7	–	–	–	–	–	–
C[n+]1ccc2c(c1)[nH]c1ccccc12.[I-] [Norharmanium, 2-methyl-9H-β-carboline-2-ium, iodide]	13.1 ± 0.1	–	10.8±1.4 ^a μM	11.0	9.05±2.54 ^a μM	13.1	greatly increased toxicity	13.4±2.4 ^a μM	8.9	119 ± 18	70.5 ± 6.6	–	–	–	–	–
CN/C(=N/CCSCc1nc[nH]c1C)NC#N [cimetidine]	–	–	–	–	–	–	–	–	–	–	–	–	–	–	2.0 to 3.6	95 to 146
